Assay results taken from ChEMBL document CHEMBL4184143 (J Med Chem, 2017).
Active and inactive are the calls of the source. The rule behind the calls is not given here.

How the values were obtained:
[1] = system: Mus musculus; assay: Toxicity in SCID mouse implanted with human MDA-MB-231 cells assessed as weight loss at 40 mg/kg, po qd measured 2 to 3 times weekly during treatment and weekly post dose; format: organism-based; details: in vivo
Summary of the method: (§1)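 At ~100 mm3, mice were randomized to treatment or vehicle control. Tumors were measured by electronic calipers. Animals were checked daily for signs of toxicity and weighed 2–3 times weekly on treatment, then at least weekly afterwards.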

[2] = Oral bioavailability in Sprague-Dawley rat at 25 mg/kg by LC/MS method; format: ADME, organism-based; details: in vivo
[3] = Volume of distribution at steady state in Sprague-Dawley rat at 5 mg/kg, iv by LC/MS method; format: ADME, organism-based; details: in vivo, read-out: Vdss
[4] = system: Mus musculus; assay: Half life in SCID mouse at 5 mg/kg, iv by LC/MS method; format: ADME, organism-based; details: in vivo
[5] = system: Mus musculus; assay: Volume of distribution at steady state in SCID mouse at 5 mg/kg, iv by LC/MS method; format: ADME, organism-based; details: in vivo
[6] = Half life in SCID mouse at 25 mg/kg, po by LC/MS method; format: ADME, organism-based; details: in vivo
[7] = AUC (0 to t) in SCID mouse at 25 mg/kg, po by LC/MS method; format: ADME, organism-based; details: in vivo
Summary of the method: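 Mouse plasma samples were stored at −80 °C. Drug levels were quantified by a validated LC–MS/MS method, and pharmacokinetic parameters were calculated by noncompartmental analysis.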

[8] = Oral bioavailability in SCID mouse at 25 mg/kg by LC/MS method; format: ADME, organism-based; details: in vivo
[9] = Half life in CD1 mouse liver microsomes at 1 uM by LC/MS method; format: ADME, microsome
[10] = Half life in Sprague-Dawley rat liver microsomes at 1 uM by LC/MS method; format: ADME, microsome
[11] = Half life in human liver microsomes at 1 uM by LC/MS method; format: ADME, microsome
[12] = biological target: Bromodomain-containing protein 2 (Homo sapiens, UniProt P25440); assay: Binding affinity to human partial length BRD2 bromodomain 1 long isoform (72 to 205 residues) expressed in bacterial expression system by BROMOscan assay
[13] = biological target: T1, Bromodomain-containing protein 3 (Homo sapiens, UniProt Q15059); assay: Binding affinity to human partial length BRD3 bromodomain 1 (P24 to E144 residues) expressed in bacterial expression system by BROMOscan assay
[14] = biological target: T1, Bromodomain-containing protein 3; assay: Binding affinity to human partial length BRD3 bromodomain 1/2 (P24 to P416 residues) expressed in bacterial expression system by BROMOscan assay
[15] = biological target: T2, Bromodomain-containing protein 4 (Homo sapiens, UniProt O60885); assay: Binding affinity to recombinant human BRD4 bromodomain 1 (44 to 168 residues) by BROMOscan assay
[16] = biological target: T2, Bromodomain-containing protein 4; assay: Binding affinity to human partial length BRD4 bromodomain 1/2 long isoform (N44 to E460 residues) expressed in bacterial expression system by BROMOscan assay
[17] = biological target: ATPase family AAA domain-containing protein 2 (Homo sapiens, UniProt Q6PL18); assay: Binding affinity to human partial length ATAD2A (Q981 to R1108 residues) expressed in bacterial expression system by BROMOscan assay
[18] = biological target: ATPase family AAA domain-containing protein 2B (Homo sapiens, UniProt Q9ULI0); assay: Binding affinity to human partial length ATAD2B (Q955 to R1082 residues) expressed in bacterial expression system by BROMOscan assay
[19] = biological target: Bromodomain-containing protein 7 (Homo sapiens, UniProt Q9NPI1); assay: Binding affinity to human partial length BRD7 (L125 to R254 residues) expressed in […] expression system by BROMOscan assay
[20] = biological target: T3, Bromodomain-containing protein 8 (Homo sapiens, UniProt Q9H0E9); assay: Binding affinity to human partial length BRD8 bromodomain 1 (S700 to F854 residues) expressed in mammalian expression system by BROMOscan assay
[21] = biological target: T3, Bromodomain-containing protein 8; assay: Binding affinity to human partial length BRD8 bromodomain 2 (D1095 to F1235 residues) expressed in mammalian expression system by BROMOscan assay
[22] = biological target: Bromodomain-containing protein 9 (Homo sapiens, UniProt Q9H8M2); assay: Binding affinity to human partial length BRD9 (R130 to V259 residues) expressed in bacterial expression system by BROMOscan assay
[23] = biological target: Peregrin (Homo sapiens, UniProt P55201); assay: Binding affinity to human partial length BRPF1 (E627 to G740 residues) expressed in bacterial expression system by BROMOscan assay
[24] = biological target: Histone acetyltransferase KAT2B (Homo sapiens, UniProt Q92831); assay: Binding affinity to human partial length PCAF (G715 to D831 residues) expressed in bacterial expression system by BROMOscan assay
[25] = biological target: Transcription initiation factor TFIID subunit 1 (Homo sapiens, UniProt P21675); assay: Binding affinity to human partial length TAF1 bromodomain 2 (D1521 to D1656 residues) expressed in bacterial expression system by BROMOscan assay
[26] = biological target: Bromodomain and WD repeat-containing protein 1 (Homo sapiens, UniProt Q9NSI6); assay: Binding affinity to human partial length WDR9 bromodomain 2 (A1310 to E1430 residues) expressed in bacterial expression system by BROMOscan assay
[27] = system: MV4-11; assay: Antitumor activity against human MV4-11 cells xenografted in SCID mouse assessed as tumor growth inhibition at 50 mg/kg, po qd measured 2 to 3 times weekly during treatment and once weekly post dose; format: functional; details: MV4-11, po, read-out: TGI; summary of the method: as §1
[28] = system: HBL-100; assay: Cytotoxicity against human HBL100 cells assessed as cell growth inhibition after 4 days by WST-8 assay; format: functional, cell-based; details: HBL-100, 96 h
Summary of the method: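 Breast cancer cells were seeded at 3,000 cells/well, treated with serially diluted compound in medium and cultured for 4 days. Growth was read by WST-8 (10% v/v final, 1–3 h) at 450 nm. Readings were normalized to DMSO-treated cells, and IC50 was obtained by nonlinear regression.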

[29] = system: Mus musculus; assay: Toxicity in SCID mouse implanted with human MV4-11 cells at 50 mg/kg, po qd measured 2 to 3 times weekly during treatment and once weekly post dose; format: organism-based; details: in vivo; summary of the method: as §1
[30] = system: MDA-MB-231; assay: Antitumor activity against human MDA-MB-231 cells xenografted in SCID mouse assessed as tumor growth inhibition at 40 mg/kg, po qd measured 2 to 3 times weekly during treatment and weekly post dose; format: functional, organism-based; summary of the method: as §1
[31] = system: MV4-11; assay: Inhibition of BET bromodomain in human MV4-11 cells assessed as downregulation of c-myc level after 1 hr by Western blot method; format: cell-based
Summary of the method: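 MV4;11 cells were treated with a range of compound concentrations for 1 h and lysed in RIPA buffer with protease inhibitors. Lysates were run on 4–20% SDS-PAGE, transferred to PVDF and probed for c-Myc with a specific antibody.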

[32] = system: MV4-11; assay: Inhibition of BET bromodomain in human MV4-11 cells assessed as upregulation of p21 protein level after 24 hrs by Western blot method; format: cell-based
Summary of the method: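 MV4;11 cells were exposed to compound for 24 h and lysed in RIPA buffer with protease inhibitors. Lysates were separated on 4–20% SDS-PAGE, blotted to PVDF and probed for PARP, cleaved PARP and p21, with β-actin as loading control.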

T1 sequence (Q15059 whole entry, the tested form may be a part): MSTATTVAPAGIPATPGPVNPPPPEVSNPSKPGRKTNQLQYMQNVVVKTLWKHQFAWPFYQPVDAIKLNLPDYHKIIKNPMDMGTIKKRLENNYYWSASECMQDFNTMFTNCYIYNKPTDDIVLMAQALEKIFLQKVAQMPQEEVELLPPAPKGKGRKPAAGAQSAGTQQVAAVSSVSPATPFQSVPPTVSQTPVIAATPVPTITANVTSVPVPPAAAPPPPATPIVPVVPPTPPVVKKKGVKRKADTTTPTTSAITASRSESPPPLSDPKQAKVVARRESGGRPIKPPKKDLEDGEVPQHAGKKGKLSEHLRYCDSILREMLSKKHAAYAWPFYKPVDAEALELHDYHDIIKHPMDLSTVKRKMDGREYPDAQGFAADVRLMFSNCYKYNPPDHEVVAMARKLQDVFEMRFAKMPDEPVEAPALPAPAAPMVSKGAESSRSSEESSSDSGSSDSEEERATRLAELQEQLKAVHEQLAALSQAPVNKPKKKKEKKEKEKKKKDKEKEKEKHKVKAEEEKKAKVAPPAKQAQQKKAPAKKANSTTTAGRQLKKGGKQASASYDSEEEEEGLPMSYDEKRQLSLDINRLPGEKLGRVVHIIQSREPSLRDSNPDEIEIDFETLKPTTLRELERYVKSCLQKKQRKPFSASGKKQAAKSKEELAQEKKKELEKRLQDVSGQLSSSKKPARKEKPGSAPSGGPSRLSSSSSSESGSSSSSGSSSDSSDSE
T3 sequence (Q9H0E9 whole entry, the tested form may be a part): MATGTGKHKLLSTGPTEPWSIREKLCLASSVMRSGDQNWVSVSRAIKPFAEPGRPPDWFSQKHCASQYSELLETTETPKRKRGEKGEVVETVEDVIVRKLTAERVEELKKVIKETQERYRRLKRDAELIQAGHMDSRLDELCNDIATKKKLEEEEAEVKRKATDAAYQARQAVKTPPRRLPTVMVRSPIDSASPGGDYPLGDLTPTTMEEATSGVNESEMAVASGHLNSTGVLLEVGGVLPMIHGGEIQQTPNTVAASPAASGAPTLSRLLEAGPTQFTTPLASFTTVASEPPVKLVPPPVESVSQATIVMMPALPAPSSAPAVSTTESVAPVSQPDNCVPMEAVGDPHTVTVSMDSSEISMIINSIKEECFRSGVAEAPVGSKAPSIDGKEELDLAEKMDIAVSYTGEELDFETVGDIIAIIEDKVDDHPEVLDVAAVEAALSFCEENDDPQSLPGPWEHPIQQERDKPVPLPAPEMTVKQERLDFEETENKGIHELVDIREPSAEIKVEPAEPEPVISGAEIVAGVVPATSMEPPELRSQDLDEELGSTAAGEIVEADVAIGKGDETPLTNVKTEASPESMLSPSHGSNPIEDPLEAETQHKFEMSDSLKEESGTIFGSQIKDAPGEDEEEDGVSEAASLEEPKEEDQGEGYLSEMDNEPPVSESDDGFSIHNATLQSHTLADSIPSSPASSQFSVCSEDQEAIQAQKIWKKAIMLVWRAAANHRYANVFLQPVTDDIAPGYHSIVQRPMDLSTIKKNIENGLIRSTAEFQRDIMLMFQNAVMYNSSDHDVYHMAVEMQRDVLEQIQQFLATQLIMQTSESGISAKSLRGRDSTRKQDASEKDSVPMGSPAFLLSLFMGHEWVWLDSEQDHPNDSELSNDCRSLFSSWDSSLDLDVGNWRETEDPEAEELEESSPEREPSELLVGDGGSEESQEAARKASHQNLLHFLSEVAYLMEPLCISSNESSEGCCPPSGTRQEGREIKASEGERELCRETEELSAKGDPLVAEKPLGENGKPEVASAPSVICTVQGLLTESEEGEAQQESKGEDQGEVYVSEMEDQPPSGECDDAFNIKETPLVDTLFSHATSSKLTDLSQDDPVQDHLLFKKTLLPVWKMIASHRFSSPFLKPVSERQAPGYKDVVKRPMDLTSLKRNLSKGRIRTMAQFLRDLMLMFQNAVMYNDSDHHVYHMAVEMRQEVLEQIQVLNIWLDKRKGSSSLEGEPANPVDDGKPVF
Chain of ATPase family AAA domain-containing protein 2 (Q6PL18 whole entry, the tested form may be a part): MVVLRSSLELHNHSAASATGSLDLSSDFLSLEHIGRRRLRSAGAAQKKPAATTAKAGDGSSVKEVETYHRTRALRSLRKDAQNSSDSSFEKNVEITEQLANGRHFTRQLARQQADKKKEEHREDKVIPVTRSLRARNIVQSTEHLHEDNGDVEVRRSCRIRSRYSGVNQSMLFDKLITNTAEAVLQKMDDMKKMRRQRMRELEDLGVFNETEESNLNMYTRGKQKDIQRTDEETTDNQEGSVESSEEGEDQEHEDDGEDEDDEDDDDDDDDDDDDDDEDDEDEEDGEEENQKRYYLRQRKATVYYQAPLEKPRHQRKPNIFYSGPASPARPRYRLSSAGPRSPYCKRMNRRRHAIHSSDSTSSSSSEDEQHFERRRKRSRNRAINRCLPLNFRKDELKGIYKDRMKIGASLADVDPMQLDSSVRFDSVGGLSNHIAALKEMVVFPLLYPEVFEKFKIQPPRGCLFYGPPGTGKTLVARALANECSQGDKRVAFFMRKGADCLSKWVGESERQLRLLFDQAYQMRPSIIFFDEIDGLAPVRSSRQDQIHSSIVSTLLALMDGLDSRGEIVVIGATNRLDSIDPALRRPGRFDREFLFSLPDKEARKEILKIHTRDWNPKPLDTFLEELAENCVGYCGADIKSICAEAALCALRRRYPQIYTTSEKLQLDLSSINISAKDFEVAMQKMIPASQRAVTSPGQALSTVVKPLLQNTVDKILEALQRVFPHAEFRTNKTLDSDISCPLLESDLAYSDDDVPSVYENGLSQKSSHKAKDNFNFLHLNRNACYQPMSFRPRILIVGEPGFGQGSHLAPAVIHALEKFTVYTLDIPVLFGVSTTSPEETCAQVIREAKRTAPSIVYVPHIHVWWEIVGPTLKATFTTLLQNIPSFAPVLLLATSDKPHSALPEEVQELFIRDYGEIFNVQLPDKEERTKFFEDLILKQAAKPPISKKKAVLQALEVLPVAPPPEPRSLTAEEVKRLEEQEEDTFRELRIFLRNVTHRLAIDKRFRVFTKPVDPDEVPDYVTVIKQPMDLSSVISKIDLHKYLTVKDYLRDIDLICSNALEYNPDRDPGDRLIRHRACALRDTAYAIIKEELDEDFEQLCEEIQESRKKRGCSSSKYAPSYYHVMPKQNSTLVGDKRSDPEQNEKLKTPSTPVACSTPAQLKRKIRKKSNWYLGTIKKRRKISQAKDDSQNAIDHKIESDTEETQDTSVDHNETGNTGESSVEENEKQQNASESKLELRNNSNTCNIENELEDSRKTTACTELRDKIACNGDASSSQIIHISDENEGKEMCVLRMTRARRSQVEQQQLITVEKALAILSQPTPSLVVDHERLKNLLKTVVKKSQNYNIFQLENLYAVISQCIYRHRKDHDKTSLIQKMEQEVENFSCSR
Chain of ATPase family AAA domain-containing protein 2B (Q9ULI0 whole entry, the tested form may be a part): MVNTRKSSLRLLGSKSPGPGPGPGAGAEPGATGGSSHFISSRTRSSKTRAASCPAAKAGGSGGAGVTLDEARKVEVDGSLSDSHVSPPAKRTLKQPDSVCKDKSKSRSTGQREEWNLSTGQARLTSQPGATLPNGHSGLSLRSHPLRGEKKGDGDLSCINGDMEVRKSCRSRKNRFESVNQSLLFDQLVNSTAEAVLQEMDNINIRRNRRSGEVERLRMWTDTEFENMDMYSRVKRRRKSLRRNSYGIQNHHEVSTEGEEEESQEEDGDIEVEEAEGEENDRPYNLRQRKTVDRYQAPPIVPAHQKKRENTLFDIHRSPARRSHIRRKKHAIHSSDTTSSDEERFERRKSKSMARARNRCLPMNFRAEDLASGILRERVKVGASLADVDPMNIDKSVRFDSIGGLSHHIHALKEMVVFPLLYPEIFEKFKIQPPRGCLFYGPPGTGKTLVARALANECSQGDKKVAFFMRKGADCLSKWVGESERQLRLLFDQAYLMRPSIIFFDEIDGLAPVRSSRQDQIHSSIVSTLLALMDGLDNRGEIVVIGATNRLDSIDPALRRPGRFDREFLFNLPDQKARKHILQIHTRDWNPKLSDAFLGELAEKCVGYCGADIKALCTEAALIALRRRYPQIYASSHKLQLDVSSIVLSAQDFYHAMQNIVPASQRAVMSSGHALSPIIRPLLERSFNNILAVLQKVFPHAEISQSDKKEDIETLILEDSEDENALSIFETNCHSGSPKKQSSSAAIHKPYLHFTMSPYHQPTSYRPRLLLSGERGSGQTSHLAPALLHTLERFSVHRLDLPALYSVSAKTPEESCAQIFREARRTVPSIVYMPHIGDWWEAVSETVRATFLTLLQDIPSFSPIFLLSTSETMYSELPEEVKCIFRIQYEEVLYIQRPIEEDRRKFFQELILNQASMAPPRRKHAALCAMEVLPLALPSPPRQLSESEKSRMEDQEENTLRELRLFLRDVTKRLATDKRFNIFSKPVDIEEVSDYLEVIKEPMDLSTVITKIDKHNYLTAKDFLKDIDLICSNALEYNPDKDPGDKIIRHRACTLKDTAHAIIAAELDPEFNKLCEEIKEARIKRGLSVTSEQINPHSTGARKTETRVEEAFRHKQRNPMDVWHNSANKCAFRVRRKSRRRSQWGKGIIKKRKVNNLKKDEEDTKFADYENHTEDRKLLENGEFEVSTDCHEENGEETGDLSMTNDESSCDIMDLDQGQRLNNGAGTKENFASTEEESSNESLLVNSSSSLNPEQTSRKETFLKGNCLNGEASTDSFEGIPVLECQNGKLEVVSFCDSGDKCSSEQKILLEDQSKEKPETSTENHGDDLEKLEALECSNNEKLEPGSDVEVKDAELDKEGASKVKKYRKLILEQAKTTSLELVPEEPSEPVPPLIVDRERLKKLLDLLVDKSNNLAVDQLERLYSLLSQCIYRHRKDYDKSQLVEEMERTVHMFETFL

SMILES: COc1cc2c(cc1-c1c(C)noc1C)[nH]c1nc(C)nc(-c3ccnc4ccccc34)c12
- Activity [1]: Non-Toxic
- bioavailability [2]: 93%
- Vd [3]: 2 L/kg
- t1/2 [4]: 0.5 h
- Vdss [5]: 2.75 L/kg
- half-life [6]: 1.6 h
- AUC(0-t) [7]: 9140 ng·h/mL
- bioavailability [8]: 50%
- t1/2 [9]: > 1 h
- t1/2 [10]: > 1 h
- t1/2 [11]: > 1 h
- Kd [12]: 0.0045 µM
- Kd [13]: 0.002 µM
- Kd [14]: 0.00073 µM
- Kd [15]: 0.0084 µM
- Kd [16]: 0.0018 µM
- Kd [17]: > 4 µM
- Kd [18]: > 4 µM
- Kd [19]: > 4 µM
- Kd [20]: > 4 µM
- Kd [21]: > 4 µM
- Kd [22]: > 4 µM
- Kd [23]: > 4 µM
- Kd [24]: > 4 µM
- Kd [25]: > 4 µM
- Kd [26]: > 4 µM
- inhibition in vivo at 50 mg/kg [27]: > 80%
- IC50 [28]: > 2 µM
- Activity [29]: Non-Toxic
- TGI [30]: Active
- inhibition [31]: Dose-dependent effect
- inhibition [32]: Dose-dependent effect
